# The sample as a whole holds a higher share of hits than the screen did.
# UPR XBP1 act – activators of adaptive XBP1 UPR arm, primary screen, cell-based, CHO-XBP1 luciferase reporter, luminescence, uHTS; 330,000 compounds, 0.33% hits; activation, % at 20 µM; IRE1-XBP1 UPR activation; percent of tunicamycin response, DMSO as zero;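 active = versus positive control, 20 µM dose yields 30% or more activation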;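 note: 100% = tunicamycin at 10 µg/mL and 0% = DMSO only wells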
#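 Signal: luciferase luminescence; Assay system: CHO-XBP1 luciferase reporter cells; Amount: one thousand reporter cells per well; Dosing: 20 µM single concentration, DMSO 1%; Benchmarks: high control tunicamycin 10 µg/mL final, low control DMSO vehicle only; Schedule: 6 h compound exposure at 37 °C, 5% CO2; Evaluation: percent activation relative to tunicamycin reference.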
# UPR CHOP act – activators of apoptotic CHOP UPR arm, primary screen, cell-based, CHO-CHOP luciferase reporter, luminescence, uHTS; UPR activation; percent of tunicamycin response over DMSO baseline; activation, % at 10 µM; 330,000 compounds, 0.34% hits; AID 449763, 2010;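 active = at 10 µM dose, activation of 40% or more, normalized to positive control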;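 note: 100% = tunicamycin at 10 µg/mL and 0% = DMSO alone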
#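 measured by = luciferase luminescence | assay system = CHO-CHOP cells, stable luciferase reporter of PERK-eIF2a-CHOP signalling | amount = 500 reporter cells seeded per well | timing = 6 h compound exposure at 37 °C after overnight seeding | controls = positive tunicamycin 10 µg/mL, negative DMSO alone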
# Bfl-1 A1 inh – caspase 3/7 activation in MEF A1-2A-BIM cells, primary screen, A1 inhibitor project, cell-based, luminescence, HTS; Caspase-Glo 3/7 luminescence, 3 h; percent of clofoctol response, vehicle zero; caspase activation, % (test concentration not listed); 330,000 compounds, 0.066% hits; AID 2462, 2010;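 active = over half of replicate activation scores above 10%, or exactly half above 10 with the replicate mean above 10; inconclusive = replicate mean below 10 yet half the replicates above 10; inactive = over half of replicates below 10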
# CHOP inhibitor – inhibitors of CHOP promoter induction, primary screen, cell-based, unfolded protein response, luciferase reporter; CHO-K1 CHOP-promoter luciferase, tunicamycin-induced, 15-18 h; inhibition, % at 10 µM; 220,000 compounds, 3.8% hits;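 active = compounds that reduced the stress-induced luciferase reporter signal by more than about 70% of percent inhibition, limit read from the data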;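 note: 0% = tunicamycin plus vehicle and 100% = wells without tunicamycin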
# Numbers without * were called inactive; ? = inconclusive; . = no result shown.
SMILES,UPR XBP1 act,UPR CHOP act,Bfl-1 A1 inh,CHOP inhibitor
O=S(=O)(c1ccccc1)N1CCN(S(=O)(=O)c2ccc(F)cc2)CC1,-2,1,-1,.
Clc1ccc(N/N=C/c2ccncc2)cc1Cl,1,4,-1,-15
CCC1(C(=O)c2ccc(Cl)cc2)C2c3ccccc3OC(=O)C21C(=O)Nc1ccccc1 (stereo not drawn),-3,1,4,78*
O=c1c2c3nc4ccccc4nc3n(/N=C/c3ccco3)c2ncn1CCC1=CCCCC1,1,3,0,.
O=C(Nc1ccc(N2CCCC2)c(S(=O)(=O)Nc2cccc(C(F)(F)F)c2)c1)c1cccs1,-3,-2,0,90*
CCOc1cc2[nH]c(=S)n(CCCC(=O)NCc3ccco3)c(=O)c2cc1OCC,-2,2,0,82*
O=C(/C(Cl)=C/Nc1ccc(Br)cn1)C(F)(F)F,8,1,0,87*
CCOC(=O)c1c(NC(=O)CSc2c[nH]c3ccccc23)sc2c1CCCC2,-2,3,1,76*
CCCCN(CCCC)c1nc2ccccc2nc1NS(=O)(=O)c1ccc(NC(C)=O)cc1,-2,-1,0,88*
CN(C)CC(CCC(CN(C)C)C(=O)c1ccccc1)C(=O)c1ccccc1 (stereo not drawn),.,.,.,106*
N#C/C(=C(/O)COC(=O)CCCNC(=O)c1ccc(Cl)cc1)c1nc2ccccc2[nH]1,-2,4,0,-5
CC(C)NC(=S)NC(=O)/C=C/c1cccc2ccccc12,-2,-1,0,86*
Cc1ccc2c(CN3CCCCC3CCO)cc(=O)oc2c1 (stereo not drawn),-3,2,0,.
C=CC[n+]1c(/C=C2\C=Cc3cc(C)ccc3N2CC)ccc2ccccc21,6,21,0,72*
CCc1ccc(NC(=O)c2cnc(N3CCN(c4ccccn4)CC3)c3ccccc23)cc1,-2,10,1,75*
NC(=O)CC[C@@H]1NC(=O)[C@H](CO)NC(=O)c2cc([N+](=O)[O-])cc(I)c2NCCC[C@@H](C(N)=O)NC(=O)[C@H](Cc2ccc(O)cc2)NC1=O,-3,2,0,7
COC(=O)CCn1nnc(-c2ccc(C(C)C)cc2)n1,-8,-8,-1,88*
CCOC(=O)c1ccc(NC(=O)c2cccc(S(=O)(=O)N3c4ccccc4CC3C)c2)s1 (stereo not drawn),10,13,-1,71*
CO/N=C/c1ccc(N2CCN(C(=O)c3ccc(C)cc3)CC2)c([N+](=O)[O-])c1,1,0,0,73*
CC1CCN(C(=O)Cn2c(=O)n(Cc3ccc4c(c3)OCO4)c(=O)c3ccccc32)CC1,1,0,2,11
Cc1cc(=O)oc2cc(NC(=O)C3COc4ccccc4O3)ccc12 (stereo not drawn),0,4,0,89*
Cc1ccc(C(=O)Nc2ccc(C(=O)N/N=C/c3c[nH]c4ccccc34)cc2)cc1,-2,3,0,-18
CCOC(=O)c1csc(NC(=O)CSc2nnnn2-c2ccc(OC)cc2)n1,-2,-1,1,20
COc1ccc(-n2ncc(C(C)NS(=O)(=O)c3ccc(C(C)=O)cc3)c2C)cc1 (stereo not drawn),-4,1,0,.
CC(C)(C)OC(=O)N/N=C\c1cccnc1,-2,0,-1,13
SMILES,UPR XBP1 act,UPR CHOP act,Bfl-1 A1 inh,CHOP inhibitor
COc1ccc(CCNc2cc(N3CCN(C(=O)c4ccc(C)cc4)CC3)ccc2[N+](=O)[O-])cc1OC,5,1,0,79*
CCC(C(=O)Nc1nnc(-c2ccco2)s1)c1ccccc1 (stereo not drawn),2,1,0,75*
Cc1c(NC(=S)N2CCN(c3cccc(Cl)c3)CC2)c(=O)n(-c2ccccc2)n1C,-4,-1,1,36
CCN(CC)C(=O)C1CCN(C(=O)c2oc3ccc(C)cc3c2C)CC1,-3,0,0,.
C=C(C)c1cccc(C(C)(C)NC(=O)Nc2ncccn2)c1,-1,0,0,27
COc1ccc(F)cc1S(=O)(=O)N1CCN(C(=O)c2ccco2)CC1,-3,2,0,.
COc1ccc(C(=O)N2CCN(c3ccc([N+](=O)[O-])c(-n4nc(C)cc4C)c3)CC2)cc1,-3,3,0,-3
Cc1cccc(NC(=O)c2nc[nH]c2C(=O)N[C@@H](C)C(=O)OC(C)(C)C)c1,-5,2,1,86*
O=C(Nc1cccc(F)c1)c1c(F)c(F)c(F)c(F)c1F,-2,-3,-1,79*
CC(=O)c1ccc(NC(=S)Nc2ccc(Br)c(Cl)c2)cc1,-2,1,1,34
Cc1ccc(-c2nnn(CC(=O)N(CC(=O)NC3CCCC3)c3ccc(F)cc3)n2)o1,7,0,0,.
Cc1cc(C)c(S(=O)(=O)c2ccccc2C)c(OCC(C)(C)C)n1,-3,2,0,75*
COc1ccc(NC(=S)NCCSc2ccc(C)cc2)c(OC)c1,0,-1,0,.
Cc1ccc(OCc2nc(C#N)c(NCc3ccc4c(c3)OCO4)o2)cc1,-1,1,0,8
O=c1c2c([nH]c3ccc(Br)cc13)CCCC2,6,-1,2,.
Cc1nn(-c2ccc3ccccc3c2)c(=O)c2ccccc12,4,2,-1,-21
O=C(Nc1ccc2c(c1)OCO2)Nc1ccc(Cl)cc1Cl,4,3,-2,91*
COc1ccc2[nH]c(=O)c(CN(C(C)=O)c3ccc(C)cc3C)cc2c1,0,1,0,.
O=Nc1c(O)n(Cc2ccccc2)c2ccccc12,-3,1,1,15
CCC(C)NC(=O)CSc1ccc(S(=O)(=O)N2CCN(Cc3ccccc3)CC2)cn1 (stereo not drawn),-1,-3,0,.
CC(=O)Nc1ccc2nc(NC(=O)c3ccco3)sc2c1,-4,3,-8,.
Fc1ccc(-c2nnc(-c3ccc(Cl)cc3Cl)o2)cc1,-8,-8,-6,80*
CC(=O)Oc1ccc(N2C(=O)C3C4C=CC(CO)(O4)C3C2=O)cc1 (stereo not drawn),-2,-1,-2,-24
COc1ccc(/C=C2/SC(=S)N(n3c(C)ccc3C)C2=O)cc1,-3,1,1,90*
N#Cc1ccccc1NC(=O)CSc1n[nH]c(=O)n1C1CC1,-1,-1,-1,.
SMILES,UPR XBP1 act,UPR CHOP act,Bfl-1 A1 inh,CHOP inhibitor
CCSc1nc(N)c(NC(=O)c2ccc(Br)o2)c(=O)[nH]1,1,0,0,.
COC(=O)CCn1nnc(-c2cccs2)n1,-1,-3,0,-4
COc1ccccc1N/C(N)=N/c1nc(CSc2nc3ccccc3s2)cc(=O)[nH]1,2,6,1,94*
COc1cccc2cc(-c3cn4ccc(C)cc4n3)c(=O)oc12,-2,1,-3,.
Cc1nn(S(=O)(=O)c2ccccc2)c(C)c1Sc1ccc([N+](=O)[O-])cc1,-2,3,0,80*
COc1cc2c(cc1NC(=S)Nc1cccc(C(F)(F)F)c1)oc1ccccc12,0,1,0,71*
COc1ccc(/C=C(/C(=O)Nc2ccccc2C(=O)NC(C)C)c2ccccc2)cc1,1,0,0,74*
